pIC50: −log10 of the molar value. Calls of active or inactive are those of the source. The rule behind the calls is not given here.

We go through 8 molecules from ChEMBL document CHEMBL3870318, “Inhibitor screening and enzymatic activity determination for autophagy target Atg4B using a gel electrophoresis-based assay” (Eur J Med Chem, 2016).

The target in assay [1] is T1, Cysteine protease ATG4B (Homo sapiens, UniProt Q9Y4P1).
T1 sequence (Q9Y4P1 whole entry): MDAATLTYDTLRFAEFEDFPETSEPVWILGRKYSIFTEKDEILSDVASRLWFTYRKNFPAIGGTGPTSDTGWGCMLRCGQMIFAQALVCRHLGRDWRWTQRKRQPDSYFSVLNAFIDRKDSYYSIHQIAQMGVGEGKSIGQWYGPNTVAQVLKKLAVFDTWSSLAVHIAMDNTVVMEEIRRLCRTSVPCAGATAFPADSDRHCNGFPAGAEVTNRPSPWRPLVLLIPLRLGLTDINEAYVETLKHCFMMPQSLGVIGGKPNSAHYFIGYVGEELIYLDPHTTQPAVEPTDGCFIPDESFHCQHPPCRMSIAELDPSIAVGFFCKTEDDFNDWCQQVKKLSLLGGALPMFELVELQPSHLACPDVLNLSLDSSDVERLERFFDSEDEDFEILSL
Description: Inhibition of Atg4B (unknown origin) using YFP-LC3B-EmGFP as substrate after 40 mins by FRET-based assay.

Assay [2] addresses T1, Cysteine protease ATG4B. Description: Inhibition of human recombinant GST-tagged Atg4B expressed in Escherichia coli using LC3B-GST as substrate after 6 mins by SDS-PAGE assay.
In assay [3] the target is T2, Cysteine protease ATG4B (Homo sapiens) (UniProt Q9Y4P1).
T2 sequence (whole entry): T1 sequence (Q9Y4P1 whole entry)
As to the kind of experiment: Inhibition of human recombinant GST-tagged Atg4B expressed in Escherichia coli after 2 to 20 hrs by fluorescence assay. The method, boiled down:
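Fluorogenic peptides of 8, 10, 12 or 16 residues matching pro-LC3B Glu105–Gly120 (N-terminal to scissile Gly120), each C-terminally capped with an aminocarboxycoumarin (ACC) tag. Cleavage by Atg4B at about 20 nM was followed by fluorescence release for up to 20 h.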

Assay [4] deals with T2, Cysteine protease ATG4B (Homo sapiens). Description: Inhibition of human recombinant GST-tagged Atg4B expressed in Escherichia coli at 40 mM using LC3B-GST as substrate measured after 6 mins by SDS-PAGE assay. The method, boiled down:
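Recombinant human Atg4B (E. coli) at 0.625 ng/µL, with inhibitor dilutions of 0–40 mM, either preincubated 15 min or not preincubated. LC3B-GST (0.4 µg/µL) added in Tris-HCl buffer for 6 min. SDS-PAGE separation and Oriole staining followed. % uncleaved fusion protein derived from band optical densities. Single representative experiment.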

For assay [5] the target is unchanged. As to the kind of experiment: Inhibition of human recombinant GST-tagged Atg4B expressed in Escherichia coli at 4 mM preincubated for 15 mins followed by LC3B-GST substrate addition after 6 mins by SDS-PAGE assay. Put shortly:
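Recombinant human Atg4B (E. coli-expressed) at 0.625 ng/µL, preincubated 15 min with inhibitor. Then LC3B-GST (0.4 µg/µL) added in Tris-HCl buffer and incubated 6 min. Products resolved by SDS-PAGE and stained with Oriole. % uncleaved substrate derived by densitometry as OD(LC3B-GST)/(sum of all bands). Single representative experiment.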

Assay [6] deals with T1, Cysteine protease ATG4B. Description: Inhibition of wild type recombinant Atg4B (unknown origin) expressed in Escherichia coli BL21 DE3 using N-terminal His6-tagged LC3B-PLA2 as substrate after 60 mins by NBD-C6-HPC dye-based fluorescence assay.
Assay [7] deals with T2, Cysteine protease ATG4B (Homo sapiens). As to the kind of experiment: Inhibition of human recombinant GST-tagged Atg4B expressed in Escherichia coli at 4 mM using LC3B-GST as substrate preincubated up to 20 mins followed by substrate addition measured after 6 mins by SDS-PAGE assay.
For assay [8] the target is unchanged. Description: Inhibition of human recombinant GST-tagged Atg4B expressed in Escherichia coli at 20 mM using LC3B-GST as substrate measured after 6 mins by SDS-PAGE assay. The method, boiled down:
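Atg4B at 0.625 ng/µL in Tris-HCl was mixed with inhibitor without preincubation. [LC3B-GST] at 0.4 µg/µL was then added for 6 min. Products were resolved by SDS-PAGE and stained with Oriole fluorescent gel stain. Percent uncleaved substrate was taken by densitometry as OD(LC3B-GST)/[OD(LC3B-GST)+OD(GST)+OD(LC3B)]×100.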

Assay [9] shares this target. Description: Inhibition of human recombinant GST-tagged Atg4B expressed in Escherichia coli at 5 mM preincubated for 15 mins followed by LC3B-GST substrate addition after 6 mins by SDS-PAGE assay. Put shortly:
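Enzyme (0.625 ng/µL Atg4B, Tris-HCl buffer) was preincubated with inhibitor for 15 min before [LC3B-GST] (0.4 µg/µL) was added for 6 min. Samples were separated by SDS-PAGE and stained with Oriole. Densitometric optical densities of intact fusion protein, GST and LC3B gave percent uncleaved substrate.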

As to `O=C(N[C@@H](Cc1ccccc1)C(=O)CCl)OCc1ccccc1`, the pIC50 on Cysteine protease ATG4B [1] was 6.20.

As to `O=C(O)C1=CC(=C(c2ccc(O)c(C(=O)O)c2)c2ccc(O)c(C(=O)O)c2)C=CC1=O` [AURINTRICARBOXYLIC ACID], the pIC50 at Cysteine protease ATG4B [1] was 5.89; at Cysteine protease ATG4B [2], 4.35 to 4.42.

Regarding `Cc1sc2nc(C3CCCCC3)nc(SCC(=O)N3CC(=O)Nc4ccccc43)c2c1C`, in [3], the inhibition result is “Active”.

Take `NC(=O)CI`: the inhibition result in assay [4] and in [5] was “Active” each time.

As for `O=C(O)c1cc(O)c(=O)c2c(O)c(O)ccc2c1` [7-DESHYDROXYPYROGALLIN-4-CARBOXYLIC ACID], at Cysteine protease ATG4B [6], the negative-log IC50 (pIC50) is 5.64.

At Cysteine protease ATG4B [1], `Cc1cc(O)c2c(=O)c3c(O)cc(O)c4c5c(O)cc(O)c6c(=O)c7c(O)cc(C)c8c1c2c(c34)c(c78)c65` [HYPERICIN] gave a pIC50 of 4.24.

Take `CCN1C(=O)C=CC1=O`: the inhibition result in assay [7], in assay [8] and in assay [9] was “Active” in each case.

`O=c1oc2c(O)c(O)cc3c(=O)oc4c(O)c(O)cc1c4c23` [ELLAGIC ACID]: the inhibition entry in [3] was “Active”. The negative-log IC50 (pIC50) on Cysteine protease ATG4B [6] was 5.26.

A word on the pIC50: it is the IC50 on a negative log10 scale, so that one unit is a factor of ten.
